Reference: ChEMBL document CHEMBL1141557, “An expeditious one-pot synthesis of 1,6-dideoxy-N-alkylated nojirimycin derivatives and their inhibitory effects on the secretion of IFN-gamma and IL-4” (Bioorg Med Chem, 2008)
Calls of active or inactive are those of the source. The calls are words filed in the database; no cut-off is given here.

Key:
[1] = Inhibition of beta galactosidase
How it was run: (§1)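 Enzyme added to substrate (0.4–5 mM) in 25 mM phosphate and nitrate buffer, with or without iminosugar at various concentrations. Substrates were p-nitrophenyl glycosides; β-galactosidase used o-nitrophenyl β-galactoside.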

Splenocyte [2] = assay: Inhibition of IL4-secretion in BALB/c mouse splenocytes at 60 uM after 72 hrs by ELISA; format: functional
How it was run: (§2)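 Splenocytes from BALB/c mouse spleens, red cells lysed with Tris–NH4Cl pH 7.2, in RPMI-1640 with 10% newborn calf serum; 5 × 10^5 cells per well. Cells pretreated 4 h with 10 µg/mL concanavalin A (type IV), then given compound and held 72 h at 37 °C, 5% CO2. IFN-γ or IL-4 in the supernatant measured by mouse cytokine ELISA, quantified from a standard curve (15.63–500 pg/mL).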

[3] = Inhibition of alpha mannosidase; how it was run: as §1
[4] = molecular target: T1, Beta-mannosidase (Homo sapiens) (UniProt O00462); assay: Inhibition of beta-mannosidase; how it was run: as §1
T1 sequence (whole entry): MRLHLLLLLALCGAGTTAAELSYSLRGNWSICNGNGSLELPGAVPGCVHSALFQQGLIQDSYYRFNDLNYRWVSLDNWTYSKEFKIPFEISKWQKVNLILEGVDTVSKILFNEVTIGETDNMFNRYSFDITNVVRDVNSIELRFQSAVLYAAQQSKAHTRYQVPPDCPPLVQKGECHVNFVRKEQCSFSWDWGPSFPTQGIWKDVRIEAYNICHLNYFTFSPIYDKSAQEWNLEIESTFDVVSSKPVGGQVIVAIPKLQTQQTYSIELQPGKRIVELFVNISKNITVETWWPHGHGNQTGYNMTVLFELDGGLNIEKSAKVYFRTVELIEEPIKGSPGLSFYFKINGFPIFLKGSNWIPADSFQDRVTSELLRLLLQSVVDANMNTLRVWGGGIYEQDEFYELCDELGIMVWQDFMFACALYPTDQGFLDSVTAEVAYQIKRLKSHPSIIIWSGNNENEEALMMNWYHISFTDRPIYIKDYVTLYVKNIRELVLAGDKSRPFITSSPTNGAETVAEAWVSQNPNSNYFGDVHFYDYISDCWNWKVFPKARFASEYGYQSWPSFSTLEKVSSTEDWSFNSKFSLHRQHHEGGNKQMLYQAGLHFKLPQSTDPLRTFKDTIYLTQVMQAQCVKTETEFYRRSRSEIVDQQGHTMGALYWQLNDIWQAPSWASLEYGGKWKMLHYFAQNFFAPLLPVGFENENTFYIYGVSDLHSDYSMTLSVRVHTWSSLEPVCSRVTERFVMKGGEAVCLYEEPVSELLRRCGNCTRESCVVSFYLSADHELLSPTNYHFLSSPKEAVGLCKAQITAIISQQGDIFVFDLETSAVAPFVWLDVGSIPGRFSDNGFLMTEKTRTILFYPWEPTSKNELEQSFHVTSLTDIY

[5] = Inhibition of beta glucosidase; how it was run: as §1
[6] = Inhibition of alpha galactosidase; how it was run: as §1
Splenocyte [7] = assay: Inhibition of IFN-gamma secretion in BALB/c mouse splenocytes at 60 uM after 72 hrs by ELISA; format: functional; how it was run: as §2
[8] = Inhibition of alpha-L-fucosidase; how it was run: as §1
[9] = Inhibition of alpha glucosidase; how it was run: as §1
[10] = Inhibition of concanavalin A-induced BALB/c mouse splenocyte proliferation at 30 uM by MTT assay; format: functional
How it was run: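 Mouse splenocytes stimulated with concanavalin A; proliferation read by MTT assay as the mitochondrial dehydrogenase activity of surviving cells, with compound at 30 µM.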

SMILES	Activity [1]	inhibition at 60 µM (Splenocyte [2]) [%]	Activity [3]	Activity [4]	Activity [5]	Activity [6]	inhibition at 60 µM (Splenocyte [7]) [%]	IC50 [3] [µM]	IC50 [8] [µM]	IC50 [5] [µM]	IC50 [6] [µM]	IC50 [9] [µM]	Activity [8]	inhibition at 30 µM [10] [%]	Activity [9]
C[C@@H]1[C@@H](O)[C@H](O)[C@@H](O)CN1C1CCCCC1	inactive	57	inactive	inactive	inactive	inactive	9.1								
CCCCN1C[C@H](O)[C@@H](O)[C@H](O)[C@H]1C		44		inactive			55.5	2000	3000	540	234	77			
CC(=O)NCCN1C[C@H](O)[C@@H](O)[C@H](O)[C@H]1C		59.7	inactive	inactive		inactive	9			> 2000			inactive		
CCCCCCCCCCN1C[C@H](O)[C@@H](O)[C@H](O)[C@H]1C	inactive	90		inactive		inactive	61						inactive	48.3	inactive
C[C@@H]1[C@@H](O)[C@H](O)[C@@H](O)CN1CCN	inactive	64	inactive	inactive	inactive	inactive	41						inactive		
C[C@H]1NC[C@H](O)[C@@H](O)[C@@H]1O	inactive	58	inactive	inactive	inactive	inactive	9								
OC[C@H]1NC[C@H](O)[C@@H](O)[C@@H]1O [DUVOGLUSTAT]														15.6	
COCCN1C[C@H](O)[C@@H](O)[C@H](O)[C@H]1C	inactive	58.8	inactive	inactive	inactive	inactive	16								inactive
C[C@@H]1[C@@H](O)[C@H](O)[C@@H](O)CN1CCO	inactive	57	inactive	inactive		inactive	29			34					inactive
